Series [1] concerns SGBS. The series is described as follows: Upregulation of ADIPOQ gene expression in human preadipocyte derived from Simpson-Golabi-Behmel syndrome (SGBS) patient at 25 uM measured for 12 days by qRT-PCR analysis. Format: functional, cell-based. An outline of the steps: (§1)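 SGBS cells were differentiated with serum-free induction medium containing 25 μM test agent, 2 μM rosiglitazone or 0.1% DMSO from day 0. IBMX and dexamethasone were removed on day 4 and medium was renewed on day 8. RNA was taken on days 0, 4, 8 and 12 for qPCR, normalized to TBP and to day 0. At least three biological replicates in duplicate, two-way ANOVA with Bonferroni.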

Series [2] concerns SGBS. The series is described as follows: Upregulation of FABP4 gene expression in human preadipocyte derived from Simpson-Golabi-Behmel syndrome (SGBS) patient at 25 uM measured for 12 days by qRT-PCR analysis. Format: functional, cell-based. The procedure, abridged:
as §1

A further series relates to COS-1. The series is described as follows: Cytotoxicity against African green monkey COS1 cells assessed as reduction in cell viability at 10^-3 M by XTT based assay relative to control. To be noted: chlorocebus aethiops, cos-1, 1000 µM. The procedure, abridged: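 COS-1 cells were treated across the same concentration series as the GAL4 dose-response runs. Cytotoxicity was measured as LDH released into medium (absorbance 492/750 nm) and by XTT viability assay (absorbance 450/690 nm). Results expressed relative to control.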

In series [3] the target is T1, Peroxisome proliferator-activated receptor alpha (Mus musculus) (UniProt P23204).
T1 sequence (whole entry): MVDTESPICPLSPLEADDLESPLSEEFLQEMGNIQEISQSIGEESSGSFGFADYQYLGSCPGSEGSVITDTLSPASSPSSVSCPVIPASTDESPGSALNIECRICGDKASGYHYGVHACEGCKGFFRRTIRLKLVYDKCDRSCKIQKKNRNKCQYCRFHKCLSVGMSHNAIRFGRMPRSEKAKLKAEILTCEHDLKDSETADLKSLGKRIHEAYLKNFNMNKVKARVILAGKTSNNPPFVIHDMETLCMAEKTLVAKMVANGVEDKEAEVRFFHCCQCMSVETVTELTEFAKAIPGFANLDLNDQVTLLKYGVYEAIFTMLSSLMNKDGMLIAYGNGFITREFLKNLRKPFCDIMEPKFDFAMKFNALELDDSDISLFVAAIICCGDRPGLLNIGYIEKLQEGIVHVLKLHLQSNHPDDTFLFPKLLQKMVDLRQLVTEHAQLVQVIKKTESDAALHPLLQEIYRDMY
Put plainly: Agonist activity at PPARalpha in C57BL/6N mouse primary hepatocytes assessed as activation of Cpt1a mRNA expression at 50 uM measured after 18 hrs by qRT-PCR analysis. Format: cell-based. An outline of the steps: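 Treatment for 18 h at 50 μM (or 1 μM for the 1 μM agents), DMSO vehicle. Harvested for qPCR. mRNA normalized to TBP by the comparative threshold method, expressed relative to DMSO control. Two biological replicates run in duplicate, mean ± SEM. Primary hepatocytes came from male C57BL/6N mice aged 7–8 weeks, isolated by portal-vein perfusion and digestion, seeded on collagen I and used on day 2. HuH-7 cells were kept in DMEM with 10% FBS and ITS.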

Series [4] has as its system SGBS. Put plainly: Upregulation of CD36 gene expression in human preadipocyte derived from Simpson-Golabi-Behmel syndrome (SGBS) patient at 25 uM measured for 12 days by qRT-PCR analysis. The class given is functional, cell-based. An outline of the steps: as §1
Series [5] relates to SGBS. Put plainly: Induction of adipocyte differentiation in human preadipocyte derived from Simpson-Golabi-Behmel syndrome (SGBS) patient assessed as lipid accumulation at 25 uM measured for 12 days by Oil red O staining based microscopic analysis. Format: functional, cell-based. The procedure, abridged:
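Differentiation of SGBS preadipocytes was started in serum-free medium with transferrin, insulin, T3, hydrocortisol, IBMX and dexamethasone, plus 25 μM test agent, 2 μM rosiglitazone or 0.1% DMSO. On day 4 medium was switched to lack IBMX and dexamethasone, and it was renewed on day 8. Cells were fixed with 4% PFA and stained with 0.3% Oil Red O on days 0, 4, 8 and 12, then photographed.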

Series [6] has as its target T2, Peroxisome proliferator-activated receptor alpha (Homo sapiens, UniProt Q07869).
T2 sequence (Q07869 whole entry): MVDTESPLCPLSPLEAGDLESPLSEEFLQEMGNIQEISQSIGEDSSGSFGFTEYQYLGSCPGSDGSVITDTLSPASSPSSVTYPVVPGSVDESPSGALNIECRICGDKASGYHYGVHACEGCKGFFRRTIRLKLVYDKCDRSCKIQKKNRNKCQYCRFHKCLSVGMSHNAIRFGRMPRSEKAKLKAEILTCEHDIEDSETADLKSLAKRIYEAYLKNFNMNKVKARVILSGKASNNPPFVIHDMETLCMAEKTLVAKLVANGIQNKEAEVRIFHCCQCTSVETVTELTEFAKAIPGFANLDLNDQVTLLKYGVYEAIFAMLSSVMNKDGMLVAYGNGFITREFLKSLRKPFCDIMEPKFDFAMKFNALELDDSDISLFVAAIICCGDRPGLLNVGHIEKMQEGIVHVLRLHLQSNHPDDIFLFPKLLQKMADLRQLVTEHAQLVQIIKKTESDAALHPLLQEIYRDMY
The series is described as follows: Agonist activity at full length human FLAG-tagged GAL4-DBD fused PPARalpha LBD (168 to 468 residues) expressed in COS1 cells measured after 18 hrs by dual luciferase reporter gene assay. The class given is cell-based. An outline of the steps: (§2)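 Dose-response in COS-1 cells transfected with GAL4-DBD–human PPARα or PPARγ LBD, a 5×UAS-SV40 firefly reporter and pRL-CMV. Cells were treated with increasing concentrations in 0.1% DMSO (final) 6 h post-transfection, then for 18 h. Firefly/Renilla ratio, normalized to GAL4-only activity. EC50 was taken from a sigmoidal dose-response fit. At least three independent transfections in quadruplicate.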

Series [7] has as its system SGBS. Put plainly: Upregulation of CEBPA gene expression in human preadipocyte derived from Simpson-Golabi-Behmel syndrome (SGBS) patient at 25 uM measured for 12 days by qRT-PCR analysis. The class given is functional, cell-based. The procedure, abridged: as §1
Series [8] addresses T3, Peroxisome proliferator-activated receptor gamma (Homo sapiens, UniProt P37231).
T3 sequence (P37231 whole entry): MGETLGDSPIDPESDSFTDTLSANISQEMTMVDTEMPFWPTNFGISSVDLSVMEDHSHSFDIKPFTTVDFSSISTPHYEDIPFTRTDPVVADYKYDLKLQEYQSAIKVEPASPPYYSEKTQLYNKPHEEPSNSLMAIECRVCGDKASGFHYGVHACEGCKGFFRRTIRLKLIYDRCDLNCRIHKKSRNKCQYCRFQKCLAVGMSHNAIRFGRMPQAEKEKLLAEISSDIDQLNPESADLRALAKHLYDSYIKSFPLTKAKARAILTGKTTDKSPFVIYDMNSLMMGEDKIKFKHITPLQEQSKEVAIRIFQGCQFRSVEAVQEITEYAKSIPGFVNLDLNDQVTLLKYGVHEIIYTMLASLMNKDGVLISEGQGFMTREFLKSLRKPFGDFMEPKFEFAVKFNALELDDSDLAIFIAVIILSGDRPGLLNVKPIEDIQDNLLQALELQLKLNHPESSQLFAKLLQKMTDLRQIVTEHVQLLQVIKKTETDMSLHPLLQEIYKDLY
The series is described as follows: Agonist activity at full length human FLAG-tagged GAL4-DBD fused PPARgamma LBD (205 to 505 residues) expressed in COS1 cells measured after 18 hrs by dual luciferase reporter gene assay. The class given is cell-based. An outline of the steps: as §2

Calls of active or inactive are those of the source.

Regarding `CCCCCCCc1cc(CCCCCC(=O)O)no1`, the outcome (in the series with SGBS [1]; with SGBS [2]; in [3]; with SGBS [4]; in the series with SGBS [5]; with SGBS [7]) was Active. In addition, the Activity with COS-1 was determined as 40%. Further, the values for the EC50 in series [6] and in [8] were 0.047 mM and 2 mM, respectively.

These data come from ChEMBL document CHEMBL4393735, “Molecular modelling, synthesis, and biological evaluations of a 3,5-disubstituted isoxazole fatty acid analogue as a PPARα-selective agonist” (Bioorg Med Chem, 2019).
